Bioassay records deposited in PubChem by several laboratories.
Rows were chosen to be rich in hits. Some 2% of all compounds tested hit in one or more screens of this group.
EBI2 antag – antagonists of human EBI2 receptor | P32249 | EBI2 beta-arrestin recruitment, luminescence, 7a,25-OHC stimulated | inhibition, % at 5 µM | actives 0.81% (n = 360,000) | AID 651636; in the data active means inhibition above about 38%;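 further: enzyme fragment complementation signal reports receptor beta-arrestin coupling in cells; 0% = agonist plus DMSO wells and 100% = wells without agonist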
Target sequence (P32249 whole entry, looked up, the tested form may be a part): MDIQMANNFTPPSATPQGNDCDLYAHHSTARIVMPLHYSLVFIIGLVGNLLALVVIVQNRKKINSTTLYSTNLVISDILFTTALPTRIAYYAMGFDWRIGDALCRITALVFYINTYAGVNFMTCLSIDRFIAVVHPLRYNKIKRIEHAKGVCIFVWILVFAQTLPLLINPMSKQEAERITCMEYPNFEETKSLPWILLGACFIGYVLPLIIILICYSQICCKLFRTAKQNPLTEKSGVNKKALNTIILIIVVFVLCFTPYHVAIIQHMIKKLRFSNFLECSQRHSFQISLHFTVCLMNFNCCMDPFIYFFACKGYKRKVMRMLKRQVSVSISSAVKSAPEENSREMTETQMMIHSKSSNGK
GAA850 FXN act – activators of GAA850 frataxin (FXN) promoter; HEK293 lucGAA850 FXN promoter luciferase reporter, 24 h; percent of 10 µM SAHA response; activation, % at 6 µM; actives 0.56% (n = 360,000);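 active means activation above the average of all compounds screened plus 3 SD, cutoff fixed separately per campaign, cut at about 7.5% in these data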;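 further: 0% = DMSO wells and 100% = 10 µM SAHA wells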
APJ antag – antagonists of human APJ apelin receptor. P35414. CHO-K1 APJ beta-arrestin complementation, luminescence. inhibition, % at 20 µM. actives 0.32% (n = 330,000);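 active means inhibition above about 40% at 20 µM, limit read from the data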;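 further: cells challenged with 10 nM apelin-13 agonist together with compound; plate controls were apelin-13 plus DMSO wells for no effect and DMSO wells lacking apelin-13 for full effect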
CXCR6 inh – blocks human CXCR6 beta-arrestin recruitment. O00574. CHO-K1 PathHunter CXCR6 beta-arrestin, luminescence. inhibition, % at 20 µM. actives 0.36% (n = 360,000). AID 602244; in the data active means inhibition above about 34%, passing the limit was not always enough;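 further: antagonist mode with CXCL16 agonist at 10 nM final; 0% = 10 nM CXCL16 with DMSO and 100% = unstimulated wells without agonist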
APJ ag – agonists of human APJ apelin receptor; activation, % at 20 µM; CHO-K1 APJ PathHunter beta-arrestin, luminescence; 0% DMSO wells, 100% apelin; AID 2520; actives 0.11% (n = 330,000);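 active means activation more than six SD over the plate average, tested at 20 µM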;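 further: 0% = DMSO alone and 100% = apelin-13 at 10 nM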
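Test system – PathHunter CHO-K1 APJ (AGTRL-1) beta-arrestin reporter cells · Input – 1000 cells/well · Compound – single test compound dose, 20 µM final, 1% DMSO · Times – compound stimulation 90 min at 25 °C, detection 60 min · Technique – beta-gal luminescence · Read-out basis – APJ–arrestin association signal · Control set – negative DMSO alone, positive Apelin-13 at 10 nM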
CCR6 antag – blocks CCL20-driven beta-arrestin recruitment at human CCR6; CHO-K1 CCR6 PathHunter beta-arrestin, luminescence, CCL20-stimulated; inhibition, % at 20 µM; actives 0.49% (n = 340,000); AID 493098;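 active means compounds whose inhibition of the agonist-driven luminescence signal at 20 µM reaches about 50%, limit read from the data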;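 further: cells stimulated with CCL20 at 14 nM final; plate controls were DMSO with CCL20 for no effect and DMSO without agonist for full effect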
Active calls of the source: *; / = no result given.

SMILES	EBI2 antag	GAA850 FXN act	APJ antag	CXCR6 inh	APJ ag	CCR6 antag
C/C(=N/NC(=O)OC(C)(C)C)c1ccco1	-9	4	9	-13	0	-4
COc1ccc(S(=O)(=O)N2CCOCC2)cc1NC(=O)[C@@H]1CCCN1C(=O)c1cccs1	-7	-1	2	1	-2	96*
Clc1ccc(-c2nc3ncccn3c2Cl)cc1	1	13*	9	1	-2	8
CC(C)(C)N(Cc1ccccc1)C(=O)CSc1nnc(CNc2ccc(F)cc2)o1	47*	-1	-2	-2	-2	-5
C#CCOCCOCCOCCNc1nc(N2CCN(C(=O)CCCCCCCCCCNC(=O)[C@H]([C@@H](C)CC)n3cc(CCCCN=C(N)N)nn3)CC2)nc(N2CCN(C(=O)CCCCCCCCCCNC(=O)[C@H](CCCCN)n3cc(C[C@@H](C)CC)nn3)CC2)n1	/	/	31	/	59*	/
COc1cc(Br)cc(/C=C/c2ccc3cccc(O)c3n2)c1O	-12	0	-6	11	-3	21
CCOc1ccc2oc(C(=O)N3CCN(c4ccccn4)CC3)c(C)c2c1	63*	0	9	-2	4	8
Cc1ccc(S(=O)(=O)N2CC3(O)CN(C(=O)OC(C)C)N(C(=O)OC(C)C)CC3(OC(=O)NCc3ccco3)C2)cc1 (centres undefined)	-4	-7	/	-1	/	/
Cc1ccc(Nc2ccc([N+](=O)[O-])ccc2=O)cc1	35	2	-9	0	9	6
CC(=O)N1CCn2c3c(c(=O)c4cc(C)ccc42)CCC31 (centres undefined)	7	0	40*	12	-11	27
COC(=O)N/N=C/c1cc(N=Nc2ccccc2Cl)ccc1O	1	1	11	32	-5	58*
N#C/C(=C\c1ccc(-c2ccccc2[N+](=O)[O-])o1)C(=O)Nc1nc(-c2cccs2)cs1	3	2	23	36	-6	51*
Cc1ccc(S(=O)(=O)NCCc2nnc3ccc(N4CCOCC4)nn23)cc1	-3	-2	/	5	/	/
CC(=O)OCCCNc1cc(SCc2ccco2)c2nonc2c1[N+](=O)[O-]	8	3	15	28	-2	55*
CCCS(=O)(=O)NC(=O)C1(C)CCCN(C(=O)c2cccc(C(F)(F)F)c2)C1 (centres undefined)	-6	-2	/	-7	/	/
O=C1/C(=C/c2ccccc2)CN(C(=O)CCN2CCOCC2)C/C1=C\c1ccccc1	18	-15	/	31	/	53*
CC1Sc2ccc(S(=O)(=O)N3CCC(C(=O)NCC(C)c4ccccc4)CC3)cc2NC1=O (centres undefined)	-16	-4	-11	-3	11	6
O=C(CNC(=O)C1CCCCC1)OCC(=O)c1cccc(Cl)c1	-5	1	19	8	-6	15
Cc1ccc(C(=O)NC(=S)Nc2cccc3c(C)cc(C)nc23)cc1	34	1	1	20	-1	51*
O=c1nc2s/c(=C\c3ccc(-c4ccccc4[N+](=O)[O-])o3)c(=O)n2nc1-c1ccccc1	-6	0	/	0	/	58*
Cc1cc(O)c2c(c1)CC1C3CCC4CC(=O)CCC4(C)C3CC(=O)C21C (centres undefined)	6	0	/	-1	/	-18
O=C(CSc1ccc(Cl)cc1)Nc1ccc(N2CCN(C(=O)c3ccc(Cl)cc3)CC2)cc1	28	-4	19	-8	6	-3
COC(=O)CCCn1cc(CN2CC(N(C)C)CS2(=O)=O)nn1 (centres undefined)	-16	/	/	2	/	/
CC(=O)Nc1nc(-c2ccc([N+](=O)[O-])cc2)cs1	-3	0	-3	1	-4	0
O=C(Nc1nnc(C2CC2)s1)c1cc([N+](=O)[O-])ccc1N1CCCCC1	12	2	16	20	-3	72*
SMILES	EBI2 antag	GAA850 FXN act	APJ antag	CXCR6 inh	APJ ag	CCR6 antag
CC1OC(C(C)(C)C)Cc2[nH][nH]c(=O)c21 (centres undefined)	-13	/	/	-3	/	/
O=C1C=CC(=O)c2c(O)c(N3CCN(CCO)CC3)c(Cl)c(O)c21	-19	1	/	66*	/	102*
Nc1nn2c(-c3ccccc3)cc(=O)[nH]c2c1N=Nc1ccc(Br)cc1	7	2	/	41*	/	43
O=C(Nc1cccc(C(=O)N2CCCC2)c1)C1CCCCC1	-6	1	/	1	/	-7
CCOC(=O)C1=NNC(C(=O)O)C1c1ccccc1 (centres undefined)	1	2	/	-3	/	1
O=C(Nc1ccc(Cl)cc1)Nc1ccccc1Sc1ncc([N+](=O)[O-])s1	39	3	8	34	-2	50*
Cc1ccccc1C(=O)/C(C#N)=N/Nc1c(C)n(C)n(-c2ccccc2)c1=O	6	-1	/	45*	/	48
Cc1[nH]c2ccccc2c1/C=N/Nc1ccccc1[N+](=O)[O-]	6	5	43*	29	-8	39
O=C(NCCN1C(=O)S/C(=C\c2cccc(Cl)c2Cl)C1=O)C1=COCCO1	-5	-3	15	-19	-1	-1
Cc1ccc2nc3cc([N+](=O)[O-])cc([N+](=O)[O-])c3cc2c1	53*	6	/	23	/	50
N#CC1=C(N)C(C#N)(C#N)[C@H](c2cccnc2)[C@H]2CN(C(=O)OCc3ccccc3)CC=C12	8	2	31	11	-4	37
O=S1(=O)CC(N2CCCCC2)CN1C1CCCCC1 (centres undefined)	-6	/	/	-1	/	/
NS(=O)(=O)c1cccc(NC(=O)CN2C(=O)C(=O)N(Cc3ccccc3)C2=O)c1	0	2	5	-2	0	8
COc1ccccc1N=Nc1nc(-c2ccccc2)c(-c2ccccc2)[nH]1	38	-2	/	34	/	67*
COc1ccc(NC(=O)CN2CCN(C3c4ccccc4-c4ccccc43)CC2)c(OC)c1	6	3	0	4	-4	-11
COc1ccc2[nH]c(C(=O)O)c(NS(=O)(=O)c3ccc(C)cc3C)c2c1	-11	-2	-1	-12	-1	9
O=C(O)CC1S/C(=N/N=C/c2ccc(-c3ccc(Cl)c([N+](=O)[O-])c3)o2)NC1=O (centres undefined)	1	1	10	15	-5	58*
COc1ccc(C2=Nc3ccc(C)cc3C(c3ccccc3)N2CC(=O)NN)cc1 (centres undefined)	4	-2	-2	6	-1	-21
O=C1[C@@H]2Cc3c([nH]c4ccccc34)C(c3cccc([N+](=O)[O-])c3)N2C(=O)CN1CCCO (some centres undefined)	10	0	36	33	-7	51*
CC(=O)N1CCn2c3c(c4cc(C)ccc42)CCCC31 (centres undefined)	5	1	12	-2	-3	-2
Cc1ccc2cc3c(N)c(C(=O)N4CC(=O)Nc5ccccc54)sc3nc2c1	/	/	98*	/	-20	/
COC(=O)c1sc(-c2ccccc2)cc1NC(=O)C1CC1	9	0	0	1	-3	6
O=C(CNc1ccccc1)N/N=C/c1ccc2c(c1)OCO2	14	0	8	-1	-2	2
